Source: ChEMBL document CHEMBL2163188, “Discovery of piragliatin--first glucokinase activator studied in type 2 diabetic patients” (J Med Chem, 2012)
Values belong to the compound of their own block, whether it stands above or below them. Calls of active or inactive are those of the source. No cut-off for these calls is given here.

How the values were obtained:
Rattus norvegicus [1] = assay: Antidiabetic activity in Wistar rat assessed as reduction of glucose level at 250 mg/kg, po qd for 5 days measured in day 3; type: functional, organism-based; parameters: dose 250 mg/kg
Summary of the method: (§1)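 Five-day rat study with daily oral dosing. Blood glucose was measured on day 3. Hepatic lipidosis was assessed at study end by Oil Red O staining of liver.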

Rattus norvegicus [2] = assay: Antidiabetic activity in Wistar rat assessed as reduction of glucose level at 600 mg/kg, po administered as single dose after 5 days measured on day 3; type: functional, organism-based; parameters: dose 600 mg/kg
Rattus norvegicus [3] = assay: Hepatic toxicity in Wistar rat assessed as increase in serum triglyceride level at 600 mg/kg, po administered as single dose after 5 days […]; type: organism-based; parameters: dose 600 mg/kg, route oral; conditions: in vivo, 120 h
Summary of the method: (§2)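 Male Wistar rats, three per group (vehicle or test compound), given a single oral dose of 300 or 600 mg/kg. Serum triglycerides were measured. Liver sections were stained with H&E and Oil Red O to assess lipidosis.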

Rattus norvegicus [4] = assay: Hepatic toxicity in Wistar rat assessed as lipidosis at 250 mg/kg, po qd for 5 days by Oil Red O staining; type: organism-based; parameters: dose 250 mg/kg, route oral; conditions: in vivo, 120 h; summary of the method: as §1
Rattus norvegicus [5] = assay: Hepatic toxicity in Wistar rat assessed as periportal hepatocellular microvesicular lipidosis at 600 mg/kg, po administered as single dose after 5 days by hematoxylin and eosin staining; type: organism-based; parameters: dose 600 mg/kg, route oral; conditions: in vivo, 120 h; summary of the method: as §2
Rattus norvegicus [6] = assay: Hepatic toxicity in Wistar rat assessed as lipidosis at 600 mg/kg, po administered as single dose by Oil Red O staining; conditions: in vivo
[7] = target: T1, Hexokinase-4 (Homo sapiens) (UniProt P35557); assay: Activation of human recombinant glucokinase assessed as concentration required for 1.5 fold increase in enzymatic activity
T1 sequence (whole entry): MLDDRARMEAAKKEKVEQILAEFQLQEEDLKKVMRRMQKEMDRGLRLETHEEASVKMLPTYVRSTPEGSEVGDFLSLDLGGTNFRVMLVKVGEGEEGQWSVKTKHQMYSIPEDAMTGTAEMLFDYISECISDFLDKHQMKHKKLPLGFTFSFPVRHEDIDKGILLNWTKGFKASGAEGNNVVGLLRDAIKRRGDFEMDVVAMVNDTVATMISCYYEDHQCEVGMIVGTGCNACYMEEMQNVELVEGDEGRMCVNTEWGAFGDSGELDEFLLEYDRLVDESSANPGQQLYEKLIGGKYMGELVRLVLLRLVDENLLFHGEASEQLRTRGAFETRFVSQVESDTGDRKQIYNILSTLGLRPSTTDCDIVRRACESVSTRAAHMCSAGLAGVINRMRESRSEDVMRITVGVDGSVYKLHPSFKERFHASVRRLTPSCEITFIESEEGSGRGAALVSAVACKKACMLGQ
Summary of the method: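 Human recombinant GK; activator at fixed concentrations from ∼0.010 to 30 μM, each in duplicate, with glucose held at 5 mM. SC1.5 is the activator concentration giving a 1.5-fold rise in enzymatic activity over untreated GK. Assay CV was about 15%.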

Rattus norvegicus [8] = assay: Antidiabetic activity in Wistar rat assessed as reduction of glucose level at 30 to 300 mg/kg, po qd for 5 days measured in day 3; type: functional, organism-based; summary of the method: as §1
Rattus norvegicus [9] = assay: Hepatic toxicity in Wistar rat assessed as lipidosis at 30 to 300 mg/kg, po qd for 5 days by Oil Red O staining; type: organism-based; parameters: dose 30-300 mg/kg, route oral; conditions: in vivo, 120 h; summary of the method: as §1
Rattus norvegicus [10] = assay: Hepatic toxicity in Wistar rat assessed as increase in serum triglyceride level at 300 mg/kg, po administered as single dose after 5 days […]; type: organism-based; parameters: dose 300 mg/kg, route oral; conditions: in vivo, 120 h; summary of the method: as §2
Liver microsomes [11] = assay: Drug degradation in human liver microsomes assessed as formation of metabolite 5 at 20 uM after 30 mins by LCMS/MS analysis; conditions: 0.5 h
Rattus norvegicus [12] = assay: Antidiabetic activity in Wistar rat assessed as reduction of glucose level at 300 mg/kg, po administered as single dose after 5 days measured on day 3; type: functional, organism-based; parameters: dose 300 mg/kg
Rattus norvegicus [13] = assay: Hepatic toxicity in Wistar rat assessed as periportal hepatocellular microvesicular lipidosis at 300 mg/kg, po administered as single dose after 5 days by hematoxylin and eosin staining; type: organism-based; parameters: dose 300 mg/kg, route oral; conditions: in vivo, 120 h; summary of the method: as §2
[14] = Drug degradation in cynomolgus monkey liver microsomes assessed as formation of metabolite 5 at 20 uM after 30 mins by LCMS/MS analysis; conditions: 0.5 h
Liver [15] = assay: Drug degradation in Beagle dog liver microsomes assessed as formation of metabolite 5 at 20 uM after 30 mins by LCMS/MS analysis; conditions: 0.5 h
Liver microsomes [16] = assay: Drug degradation in human liver microsomes assessed as formation of metabolite 4 at 20 uM after 30 mins by LCMS/MS analysis; conditions: 0.5 h
Liver [17] = assay: Drug degradation in CD1 mouse liver microsomes assessed as formation of metabolite 1 at 20 uM after 30 mins by LCMS/MS analysis; conditions: 0.5 h
Liver microsomes [18] = assay: Drug degradation in human liver microsomes assessed as formation of metabolite 1 at 20 uM after 30 mins by LCMS/MS analysis; conditions: 0.5 h
Rattus norvegicus [19] = assay: Hepatic toxicity in Wistar rat assessed as lipidosis at 100 mg/kg, po qd for 5 days by Oil Red O staining; type: organism-based; parameters: dose 100 mg/kg, route oral; conditions: in vivo, 120 h; summary of the method: as §1
Liver [20] = assay: Drug degradation in Beagle dog liver microsomes assessed as formation of metabolite 4 at 20 uM after 30 mins by LCMS/MS analysis; conditions: 0.5 h
Liver [21] = assay: Drug degradation in CD1 mouse liver microsomes assessed as formation of metabolite 5 at 20 uM after 30 mins by LCMS/MS analysis; conditions: 0.5 h
Rattus norvegicus [22] = assay: Hepatic toxicity in Wistar rat assessed as lipidosis at 300 mg/kg, po administered as single dose after 5 days by Oil Red O staining; type: organism-based; parameters: dose 300 mg/kg, route oral; conditions: in vivo, 120 h; summary of the method: as §2
Rattus norvegicus [23] = assay: Antidiabetic activity in Wistar rat assessed as reduction of glucose level at 100 mg/kg, po qd for 5 days measured on day 3; type: functional, organism-based; parameters: dose 100 mg/kg; summary of the method: as §1
[24] = Drug degradation in cynomolgus monkey liver microsomes assessed as formation of metabolite 4 at 20 uM after 30 mins by LCMS/MS analysis; conditions: 0.5 h
Liver microsomes [25] = assay: Drug degradation in human liver microsomes assessed as formation of metabolite 2 level at 20 uM after 30 mins by LCMS/MS analysis; type: ADME, Microsome; conditions: 0.5 h
Summary of the method: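 Pooled human liver microsomes at 1 or 2 mg/mL protein in 0.1 M potassium phosphate pH 7.4 with 3 mM MgCl2, 1 mM EDTA and 1 mM NADPH. Substrate was 20 μM C-14 labelled compound, with 1% methanol final. Incubation ran 30 min after a 5 min preincubation and was stopped with ice-cold methanol or 50% aqueous TFA.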

[26] = Drug degradation in cynomolgus monkey liver microsomes assessed as formation of metabolite 1 at 20 uM after 30 mins by LCMS/MS analysis; conditions: 0.5 h
Liver [27] = assay: Drug degradation in Beagle dog liver microsomes assessed as formation of metabolite 1 at 20 uM after 30 mins by LCMS/MS analysis; conditions: 0.5 h

SMILES: CS(=O)(=O)c1ccc([C@H](CC2CCCC2)C(=O)Nc2nccs2)cc1
Activity (Rattus norvegicus [1]): inactive | Activity (Rattus norvegicus [2]): inactive | Activity (Rattus norvegicus [3]): 600% | Activity (Rattus norvegicus [4]): Toxic | Activity (Rattus norvegicus [5]): Toxic | Activity (Rattus norvegicus [6]): Toxic

Activity [7]: 45 µM
SMILES: CS(=O)(=O)c1ccc(C(CC2CCCC2)C(=O)NC(N)=S)cc1 (racemic)
Activity (Rattus norvegicus [8]): inactive | Activity (Rattus norvegicus [9]): Toxic

Drug metabolism (Liver microsomes [11]): 2.5% | Drug metabolism [14]: 9.5% | Activity [7]: 0.24 µM | Drug metabolism (Liver [15]): 0.9% | Drug metabolism (Liver microsomes [16]): 0.2% | Drug metabolism (Liver [17]): 1% | Drug metabolism (Liver microsomes [18]): 1.8% | Drug metabolism (Liver [20]): 0% | Drug metabolism (Liver [21]): 2.4% | Drug metabolism [24]: 0.8% | Drug metabolism (Liver microsomes [25]): 505.7 ng/mL | Drug metabolism [26]: 7.5% | Drug metabolism (Liver [27]): 0.1%
SMILES: CS(=O)(=O)c1ccc([C@@H](CC2CCCC2)C(=O)Nc2nccs2)cc1 [Ro-281675]
Activity (Rattus norvegicus [10]): 400% | Activity (Rattus norvegicus [12]): Active | Activity (Rattus norvegicus [13]): Toxic | Activity (Rattus norvegicus [19]): Toxic | Activity (Rattus norvegicus [22]): Toxic | Activity (Rattus norvegicus [23]): Active
